Screens: PubChem BioAssay, several laboratories
A selection: hits, their analogues and other compounds. The true share with any hit is near 2.6%.
SENP1 FRET inh: SENP1 (human) catalytic domain inhibition; AID 624204; recombinant SENP1 catalytic domain, CyPet-SUMO1-YPet FRET cleavage; inhibition, % at 10 µM; actives 0.21% (n = 360,000); Q9P0U3;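 active = inhibition at least 30% at 10 µM, raw YFP signal under a set limit, fluorescence ratio 0.5 to 1.5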
Target sequence (Q9P0U3 419-644 limits assumed): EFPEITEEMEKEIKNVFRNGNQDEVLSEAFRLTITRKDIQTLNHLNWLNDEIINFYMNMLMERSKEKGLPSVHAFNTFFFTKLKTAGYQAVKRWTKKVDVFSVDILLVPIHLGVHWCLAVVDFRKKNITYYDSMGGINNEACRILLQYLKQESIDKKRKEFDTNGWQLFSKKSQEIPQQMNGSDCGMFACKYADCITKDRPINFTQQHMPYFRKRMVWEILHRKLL
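Assay system – human recombinant His6-tagged SENP1 catalytic domain enzyme · Input – SENP1 enzyme, 20 pM final · Buffer or medium – Tris pH 8 buffer plus EDTA, NaCl, BME, BSA, NP40, catalase · Schedule – 50 min reaction at room temperature · Technique – FRET read of cyan and yellow fluorescence · Control set – no-enzyme wells low, DMSO-plus-enzyme wells high control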
Platelet DG rel: platelet dense granule release activity | human platelet-rich plasma, SFLLRN dense granule ATP release, luminescence | inhibition, %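 (compounds screened at 7.5 µM in platelet-rich plasma)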 | actives 0.22% (n = 300,000) | AID 1663;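 active = mean replicate score, as percent of positive control, at or above 50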
SENP7 inh: blocks the human protease SENP7. Q9BQF6. recombinant SENP7, Z-RLRGG-aminoluciferin luminescence, 40 min. inhibition, % at 5 µM. actives 1.5% (n = 330,000). AID 434973;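 active = inhibition above about 50% at the single test dose, limit read from the data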
SENP8 block-1: SENP8 (human) protease inhibition; Q96LD8; recombinant SENP8, Nedd8 substrate fluorescence; inhibition, % at 20 µM; actives 0.64% (n = 360,000); AID 602440; in the data active = inhibition mostly above about 40%, no sharp cut-off; inactive = mostly below about 27%
SENP6 inh: blocks the human protease SENP6. Recombinant SENP6 catalytic domain, aminoluciferin luminescence. inhibition, % at 10 µM. actives 1.8% (n = 330,000);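 active = inhibition above about 50% at the single tested dose, limit read from the data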
SENP8 block-2: SENP8 protease inhibition; Q96LD8; purified SENP8, Z-RLRGG-aminoluciferin cleavage, luminescence; inhibition, % at 10 µM; actives 1.2% (n = 330,000); AID 2540; in the data active = inhibition above about 50%
SENP8 conf: human SENP8 inhibition, confirmed; actives 40% (n = 6,200); Recombinant SENP8, Z-RLRGG-aminoluciferin luminescence, 60 min; shares compounds with SENP7 inh; inhibition, % at 12.5 µM;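 active = mean inhibition across replicates above about 50%, limit read from the data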
SENP6 conf: confirmation of human SENP6 protease inhibitors. shares compounds with SENP7 inh. recombinant SENP6, Z-RLRGG-aminoluciferin luminescence. actives 58% (n = 6,200). inhibition, % at 12.5 µM
SENP7 conf: confirmation of human SENP7 protease inhibitors; shares compounds with SENP7 inh; recombinant SENP7, Z-RLRGG-aminoluciferin luminescence, 40 min; inhibition, % at 12.5 µM; actives 69% (n = 6,200)
Casp3 SENP sel: selectivity test for SENP inhibitors: human caspase-3 inhibition. inhibition, % at 12.5 µM. AID 488918. shares compounds with SENP7 inh. actives 60% (n = 6,200). purified caspase-3, Z-DEVD-aminoluciferin luminescence, 60 min;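 active = mean inhibition above about 50%, limit read from the data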
Target sequence (P42574 28-227 limits assumed): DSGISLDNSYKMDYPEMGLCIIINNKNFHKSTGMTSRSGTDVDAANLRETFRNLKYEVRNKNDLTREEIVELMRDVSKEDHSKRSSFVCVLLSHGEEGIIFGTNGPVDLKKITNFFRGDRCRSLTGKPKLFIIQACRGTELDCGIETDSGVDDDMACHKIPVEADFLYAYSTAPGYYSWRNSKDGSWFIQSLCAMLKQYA
Luc interf: luminescence interference (SENP counter-screen). AID 488919. actives 39% (n = 6,200). inhibition, % at 12.5 µM. Pre-incubated SENP8/Z-RLRGG-aminoluciferin, luciferase luminescence interference. shares compounds with SENP7 inh;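 active = mean inhibition above about 50% when retested at one dose, limit read from the data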
Large screens that a line does not name were inactive (follow-up assays come after a bar, where shown).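 Rule for the calls, unless noted: active = mean inhibition above about 50% in the one-dose retest (limit read from the data); inactive = the rest.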

O=C(COC(=O)CCc1ccc(S(=O)(=O)N2CCCCC2)cc1)Nc1ccc2c(c1)OCO2	none
C(=N\Nc1ccc2ccccc2n1)/c1ccc2c(c1)OCCO2	SENP6 inh 78, SENP8 block-2 84 | SENP8 conf 98 | SENP6 conf 100 | SENP7 conf 104 | Casp3 SENP sel 98 | Luc interf 85
Cc1c(C(=O)Oc2ccc(-c3cnc4ccccc4n3)cc2)cccc1[N+](=O)[O-]	none
CSc1nnc(NC(=O)c2ccc(C)c(S(=O)(=O)N3CCOCC3)c2)s1	none
C/C(=N/OC(=O)c1ccc(F)cc1)c1ccc(C)cc1	SENP7 inh 71, SENP6 inh 60, SENP8 block-2 55 | SENP8 conf inactive | SENP6 conf inactive | SENP7 conf inactive | Casp3 SENP sel inactive | Luc interf inactive
O=c1cc(Cl)[nH]c(=O)n1CCNc1ncc(C(F)(F)F)cc1Cl	SENP6 inh 58 | SENP8 conf 52 | SENP6 conf inactive | SENP7 conf 77 | Casp3 SENP sel 73 | Luc interf inactive
Clc1ccc(-c2nc3ccc(Cl)cn3c2Cc2cccc(Cl)c2)cc1	none (no result: Platelet DG rel, SENP7 inh, SENP6 inh, SENP8 block-2)
Cc1csc(NC(=O)c2ccc3c(c2)OCO3)n1	SENP7 inh 86, SENP6 inh 85, SENP8 block-2 75 | SENP8 conf inactive | SENP6 conf 80 | SENP7 conf 96 | Casp3 SENP sel 90 | Luc interf 82
CN(C)c1ccc(CNc2nc3ccccc3n2C)cc1	none (no result: Platelet DG rel, SENP7 inh, SENP6 inh, SENP8 block-2)
Nc1c(C(=O)Nc2ccc3c(c2)OCCO3)nnn1Cc1ccc(Br)cc1	none
Brc1ccc(-c2nnc(-c3ccc4c(c3)OCO4)o2)o1	SENP7 inh 61 | SENP8 conf inactive | SENP6 conf inactive | SENP7 conf inactive | Casp3 SENP sel inactive | Luc interf inactive
Cc1ccc(NC(=O)c2cc3cccc([N+](=O)[O-])c3[nH]2)cc1	SENP7 inh 89, SENP6 inh 71, SENP8 block-2 56 | SENP8 conf 57 | SENP6 conf 63 | SENP7 conf 96 | Casp3 SENP sel 66 | Luc interf 55
CCN(CC)c1ccc2nc3c4ccccc4c(=O)cc-3oc2c1	none (no result: SENP1 FRET inh, SENP8 block-1)
Cc1ccccc1/C(N)=N/OC(=O)c1ccc(F)cc1	SENP7 inh 81, SENP6 inh 74, SENP8 block-2 61 | SENP8 conf 70 | SENP6 conf 72 | SENP7 conf 93 | Casp3 SENP sel 90 | Luc interf 75
COc1ccc(S(N)(=O)=O)cc1C(=O)OCC(=O)Nc1sccc1C#N	none (no result: Platelet DG rel)
Cc1ccc(N/C=C/C(=O)c2cccs2)cc1	Platelet DG rel 51.6, SENP7 inh 93.2, SENP6 inh 92.8, SENP8 block-2 94.2 | SENP8 conf 79.3 | SENP6 conf 97.2 | SENP7 conf 101.2 | Casp3 SENP sel 95.0 | Luc interf 69.8
O=[N+]([O-])c1cc(C(F)(F)F)ccc1N1CCC(O)CC1	none
O=C(NCC(=O)N(CC1CCCO1)C(C(=O)NC1CCCC1)c1ccc(F)cc1)c1ccco1 (stereo not given)	none (no result: Platelet DG rel)
NC(=O)c1ccccc1NC(=O)/C=C/c1ccc(Cl)cc1	SENP7 inh 63, SENP6 inh 51 | SENP8 conf inactive | SENP6 conf inactive | SENP7 conf 89 | Casp3 SENP sel 66 | Luc interf inactive
COc1ccc(NC(=O)Nc2ccc(N(C)C)cc2)cc1	SENP7 inh 76.9, SENP6 inh 80.7 | SENP8 conf inactive | SENP6 conf 69.9 | SENP7 conf 89.9 | Casp3 SENP sel 85.3 | Luc interf inactive
